# Shown are actives, neighbours in structure and some others; about 1.8% of the full set was active somewhere.
# DAGLB inh: diacylglycerol lipase beta (human) inhibition. HEK293T DAGLB membrane lysate, EnzChek fluorogenic substrate. AID 504411. inhibition, % at 5.17 µM. Q8NCG7. 340,000 compounds, 0.059% hits; in the data active means inhibition above about 34%;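 further: 0% = enzyme with vehicle and 100% = wells lacking enzyme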
# Target sequence (Q8NCG7 whole entry, looked up): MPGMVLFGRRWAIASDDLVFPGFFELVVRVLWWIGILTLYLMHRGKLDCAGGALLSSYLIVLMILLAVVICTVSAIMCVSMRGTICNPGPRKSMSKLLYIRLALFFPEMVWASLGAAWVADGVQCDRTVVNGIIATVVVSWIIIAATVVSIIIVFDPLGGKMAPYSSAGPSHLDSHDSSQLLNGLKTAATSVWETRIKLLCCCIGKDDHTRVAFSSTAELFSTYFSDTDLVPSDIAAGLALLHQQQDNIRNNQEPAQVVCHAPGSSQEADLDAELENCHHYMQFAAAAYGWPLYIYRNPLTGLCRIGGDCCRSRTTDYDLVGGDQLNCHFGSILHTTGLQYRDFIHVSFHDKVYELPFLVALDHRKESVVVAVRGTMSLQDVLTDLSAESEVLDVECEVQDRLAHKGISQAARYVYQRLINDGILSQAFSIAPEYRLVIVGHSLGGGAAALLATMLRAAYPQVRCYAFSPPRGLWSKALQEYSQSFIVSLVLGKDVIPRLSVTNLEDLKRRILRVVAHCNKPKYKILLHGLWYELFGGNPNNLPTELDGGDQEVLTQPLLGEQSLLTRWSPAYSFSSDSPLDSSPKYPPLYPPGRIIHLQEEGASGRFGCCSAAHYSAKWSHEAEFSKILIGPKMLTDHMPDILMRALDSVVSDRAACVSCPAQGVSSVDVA
# Ecoli rRNA inh: selective bacterial rRNA inhibition in E. coli | E. coli WT GFP vs humanized-ribosome RFP mutants, fluorescence, 24 h; stronger effect = lower value; DMSO median 0, no signal -100 | 350,000 compounds, 1.6% hits | GFP signal change (wild-type ribosome), % (no concentration beside the values) | AID 720706;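 active means significant combined selectivity score with lowered wild-type GFP, culture density cut under 30%, mutant RFP and density less affected; inactive means any of these conditions unmet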
# hiPSC survival: hiPSC single-cell survival enhancement; ATPlite luminescence; 100% = ROCK inhibitor wells, 0% = DMSO; survival enhancement, % at 20 µM; 360,000 compounds, 0.044% hits; in the data active means survival enhancement above about 18%;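 further: cells exposed to compounds for 16 hours before the ATP read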
# Cneo AK release: Cryptococcus neoformans lysis via adenylate kinase release; lysis activity, % at 15 µM; C. neoformans lysis, adenylate kinase release luminescence, 4 h; normalised: neutral wells 0, clomiphene wells 100; 360,000 compounds, 0.2% hits;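 active means mean lysis activity across replicates of at least 80%, whatever share of replicates individually reach that level; inactive means mean lysis activity below 80%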
#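 Material: C. neoformans cells; Schedule: 4 h static compound exposure, 37 °C, read 1 h post-reagent; Measured by: adenylate kinase release luminescence; Read-out: signal increase indicating cell lysis; Controls: Clomiphene as positive lysis control.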
# SKN-1 block: blocks SKN-1 activity in C. elegans | AID 624304 | 360,000 compounds, 0.49% hits | C. elegans VP596 Pgst-4::GFP/RFP ratio, acrylamide-induced, 24 h | inhibition, % at 21.8 µM;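 active means interference check ratio from 0.5 to 1.5 plus GFP to RFP signal ratio inhibition reaching or exceeding a fixed threshold, cut at about 30% in these data, passing the limit was not always enough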
# MT1-MMP act inh: MT1-MMP (human) activation inhibition | P50281 | HT1080 RFP-PRO-GFP cells, GFP/RFP ratio fluorescence, overnight; percent of plate control window, DMSO zero | GFP/RFP ratio change, % at 20 µM | 360,000 compounds, 0.061% hits;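 active means GFP/RFP ratio change of at least 30% with cell ATP level not reduced by more than half and red fluorescence within 50% of control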
#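 Material: RFP-PRO-GFP reporter HT1080 cells. Dosing: single-point 20 µM compound, 1% DMSO. Controls: DMSO and RFP-L50D-GFP cell wells. Timing: cells overnight before dosing, compound overnight, 37 °C, 5% CO2. Measure: GFP/RFP fluorescence ratio.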
# * = called active by the depositor; nt = no result given.
SMILES,DAGLB inh,Ecoli rRNA inh,hiPSC survival,Cneo AK release,SKN-1 block,MT1-MMP act inh
CC=Cc1ccc2n(c1=O)C[C@H]1[C@H](CO)[C@@H](C(=O)NCc3ccccn3)N(CCC)[C@@H]21 (mixture of isomers),nt,1,nt,nt,nt,nt
CCS(=O)(=O)N1[C@H](C#N)[C@@H](c2ccc(C3=CCCCC3)cc2)[C@H]1CO,nt,4,nt,nt,nt,nt
O=C(NNC(=S)NC(=O)c1ccccc1[N+](=O)[O-])c1ccccc1[N+](=O)[O-],2,-26*,-1,-1,6,6
O=c1cc(-c2ccccc2)oc2ccccc12,-6,-4,-2,-6,3,0
N#Cc1ccc(-c2ccc3c(c2)[C@H]2[C@H](CCN2C(=O)Cc2ccccc2)[C@@H](CO)N3)cc1,nt,-48,nt,95*,nt,nt
C[C@@H]1CN([C@H](C)CO)C(=O)c2cc(NS(=O)(=O)c3cn(C)cn3)ccc2O[C@H]1CN(C)C(=O)Nc1cccc2ccccc12,nt,4,nt,100*,nt,nt
COc1ccc(NS(=O)(=O)c2nnc(NC(=O)c3ccccc3F)s2)cc1,0,-10*,6,1,4,4
Cc1c(CCC(=O)O)c(=O)oc2c(C)c3occ(-c4ccc(Br)cc4)c3cc12,5,-16*,-1,0,-11,15
Cc1c2ccccc2nc2ccccc12,10,10,0,nt,3,0
Oc1ccc(N=Nc2ccc3ccccc3c2)cc1,14,-52,0,-1,46*,2
COc1ccc(-c2cc(C(=O)N3CCCC3)no2)cc1OC,-2,-4,0,1,1,0
CCCCNc1ccc2c(c1)OC[C@@H](Cc1ccccc1)NS2(=O)=O,nt,-28*,nt,nt,nt,nt
O=C(CCc1ccccc1)NNC(=O)c1cc(Cl)ccc1O,9,-21,-1,34,3,3
Nc1nccc(N2CCCCC2)n1,2,0,2,1,0,0
COc1ccc(NC(=O)N(C)C[C@H]2Oc3ccc(NC(=O)Nc4ccc(F)cc4)cc3CC(=O)N([C@H](C)CO)C[C@@H]2C)cc1,nt,-3,nt,1,nt,nt
CSc1ccc(S(=O)(=O)N2CCC(C(=O)Nc3ccccc3C(F)(F)F)CC2)cc1,1,-3,1,nt,42*,-2
CCCCc1c(O)nc(SCC(=O)c2ccccc2)n(-c2ccccc2C)c1=O,-1,-32*,0,-5,-4,0
CCCCOc1ccc(C(=O)NCCN2CCC(n3c(=O)[nH]c4ccccc43)CC2)cc1,nt,-45*,-1,nt,-6,4
C[C@H]1CN([C@@H](C)CO)C(=O)c2cc(C3=CCCCC3)cnc2O[C@H]1CN(C)Cc1ccccc1,nt,nt,nt,1,nt,nt
CC(C)NC(=O)N(C)C[C@H]1Oc2ncc(C#CC3(O)CCCC3)cc2C(=O)N([C@@H](C)CO)C[C@@H]1C,nt,-4,nt,-6,nt,nt
CCn1c2ccccc2c2cc(/C=N/NC(=O)c3ccncc3)ccc21,-3,-36*,0,0,1,-6
NC(=O)CC(NC(=O)Cc1cccc2ccccc12)c1ccc(N2CCCCCC2)c([N+](=O)[O-])c1 (stereo not drawn),14,-3,-1,6,7,0
O=C(N/N=C/c1c[nH]c2ccc(Br)cc12)c1ccc2c(c1)OCO2,4,-30*,0,nt,1,2
CCNc1nc(NCC)nc(-n2nc(C)cc2C)n1,0,-42*,0,13,-5,4
COC(=O)CCC(=O)OC1(C)C(=O)C2=CN(Cc3ccc(OC)cc3)C(c3ccc(OC)cc3)=CC2=C(Br)C1=O (stereo not drawn),8,0,1,1,-5,3
SMILES,DAGLB inh,Ecoli rRNA inh,hiPSC survival,Cneo AK release,SKN-1 block,MT1-MMP act inh
COc1cccc(NC(=O)CN2C(=O)NC3(CCc4ccccc43)C2=O)c1 (stereo not drawn),0,17,0,-1,-8,-1
CCC(=O)Nc1ccc2c(c1)C(=O)N(C)C[C@@H](OC)[C@H](C)CN(CC1CC1)[C@H](C)CO2,nt,0,nt,-6,nt,nt
COc1ccc(C2CC(c3ccccc3)=NN2S(=O)(=O)c2ccc(C)cc2)c(OC)c1 (stereo not drawn),-17,nt,2,nt,52*,-5
O=c1oc(-c2ccccc2NS(=O)(=O)c2ccc(F)cc2)nc2ccccc12,6,-32*,0,-2,-1,3
O=C(NC1CCCCCC1)c1cc2ccccc2oc1=O,-1,-24*,-1,1,-3,-1
O=C(Nc1ccccc1)N1CC(=O)N2[C@H](CO)[C@@H](c3ccc(-c4ccc(F)cc4)cc3)[C@H]2C1,nt,-1,nt,nt,nt,nt
N#Cc1ccccc1,0,-7,0,-1,11,2
O=C(Nc1ccc2c(c1)Cc1ccccc1-2)c1ccco1,-3,nt,-4,-4,72*,9
CCOC(=O)Cn1c(-c2ccc(OC)cc2)c(-c2ccc(OC)cc2)nnc1=O,2,-22*,0,-3,7,-2
COc1ccc(OC)c(-c2nnc3n2N=C(c2ccc(OC)c(OC4CCOC4)c2)CS3)c1 (stereo not drawn),0,-28*,0,5,15,20
CCCCNC(=S)N1CCN(c2ccc(C(C)=O)cc2)CC1,-1,-22*,0,nt,5,3
CCCC#Cc1cnc2c(c1)C(=O)N([C@@H](C)CO)C[C@@H](C)[C@H](CN(C)Cc1ccccc1F)O2,nt,-20,nt,nt,nt,nt
CC(C)c1ccc(CNc2ccc([N+](=O)[O-])cn2)cc1,-9,-18,0,nt,9,-5
CCN(CC)c1ccc(C2NC(=O)c3ccccc3N2)cc1 (stereo not drawn),3,nt,-5,nt,37*,4
C[C@H](CO)N1C[C@H](C)[C@@H](CN(C)Cc2ccc3c(c2)OCO3)Oc2ccc(NS(=O)(=O)c3cccs3)cc2CC1=O,nt,-2,nt,2,nt,nt
O=C(CSc1ccccc1C(=O)O)NCc1ccc(Cl)cc1,-1,18,0,4,25,8
Brc1ccc(CSc2nnc(-c3ccco3)o2)cc1,-14,-22*,-1,nt,94*,3
O=C(O)c1ccc(S(=O)(=O)Nc2ccc(O)c(Sc3nc4ccccc4s3)c2)cc1,1,-23*,0,3,2,-1
c1cncc(C(c2nnnn2C2CCCCC2)N2CCCCC2)c1 (stereo not drawn),-3,-20*,0,1,-5,nt
O=C(/C=C\Nc1ccccn1)c1ccccc1,1,nt,-3,-3,61*,-1

# High-throughput results as filed in PubChem BioAssay.
